# Shown are actives, neighbours in structure and some others; about 1.4% of the full set was active somewhere.
# Rev-erbA mod – modulators of Rev-erb alpha DNA binding, primary screen, biochemical, FITC-DNA, fluorescence polarization, uHTS; Nuclear receptor subfamily 1 group D member 1 (Homo sapiens), P20393; Rev-erbα–FITC-DNA binding, 90 min; activity, % at 10 µM; 370,000 tested, 0.79% active;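 active means activity above about 14%, limit read from the data; passing the limit was not always enough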;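 further: 0% = DMSO wells with 35 nM protein and 100% = DMSO wells with 750 nM protein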
# Target sequence (P20393 whole entry, looked up): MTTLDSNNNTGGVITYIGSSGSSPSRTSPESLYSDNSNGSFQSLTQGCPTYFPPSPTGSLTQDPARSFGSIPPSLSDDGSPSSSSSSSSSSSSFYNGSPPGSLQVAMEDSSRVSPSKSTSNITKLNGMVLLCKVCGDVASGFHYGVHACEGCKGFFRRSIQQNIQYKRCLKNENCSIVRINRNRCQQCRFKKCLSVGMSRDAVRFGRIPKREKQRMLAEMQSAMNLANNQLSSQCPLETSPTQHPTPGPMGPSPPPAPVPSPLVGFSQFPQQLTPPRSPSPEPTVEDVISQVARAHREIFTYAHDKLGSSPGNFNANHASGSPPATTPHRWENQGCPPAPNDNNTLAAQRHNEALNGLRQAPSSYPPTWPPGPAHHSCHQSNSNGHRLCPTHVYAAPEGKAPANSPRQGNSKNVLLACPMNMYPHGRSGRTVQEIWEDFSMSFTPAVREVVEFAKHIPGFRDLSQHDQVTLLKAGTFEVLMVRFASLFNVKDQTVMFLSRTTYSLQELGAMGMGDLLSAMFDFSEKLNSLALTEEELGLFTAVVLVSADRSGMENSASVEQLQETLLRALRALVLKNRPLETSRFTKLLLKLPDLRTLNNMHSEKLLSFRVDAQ
# PG9 binder – binders of HIV-1 gp120 antibody PG9, primary screen, biochemical, TR-FRET; HIV-1 gp120 / PG9 antibody interaction; TR-FRET gp120-PG9 antibody binding; inhibition, % at 6.7 µM; 360,000 tested, 0.43% active; AID 624416, 2012; in the data active means inhibition above about 8.5%
# NR2E3 ag-1 – NR2E3 agonists in two-hybrid cells, primary screen, cell-based, luminescence, CHO-S, Gal4-NCOR/VP16-NR2E3; inhibition of corepressor binding, % at 3.98 µM; AID 602229, 2012; luciferase; 360,000 tested, 0.35% active;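 active means inhibition above the mean of all tested compounds plus 3 SD, cut at about 70% in these data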;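 further: 0% = DMSO with NR2E3 transfected cells and 100% = cells lacking NR2E3 construct; higher means lower luciferase signal from less NR2E3 corepressor binding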
# NR2E3 ag-2 – inhibitors of NR2E3-RetCOR corepressor binding, primary screen, NR2E3 agonist project, biochemical, TR-FRET, GST-NR2E3, biotin-RetCOR; Photoreceptor-specific nuclear receptor (Homo sapiens), Q9Y5X4; 1536-well; inhibition of corepressor binding, % at 4.78 µM; 320,000 tested, 0.12% active;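 active means percent inhibition above the cutoff of mean plus 3 SD of all tested compounds, set per screening campaign, cut at about 20% in these data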;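 further: 0% = DMSO wells and 100% = biotin wells as full block of FRET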
#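 System: GST-tagged NR2E3 plus biotinylated RetCOR corepressor; Amount: 1.35 nM GST-tagged NR2E3 final; Dosing: single nominal compound dose of 4.8 µM; Schedule: 5 h incubation at 4 °C; Technique: TR-FRET with europium anti-GST and streptavidin-D2, 340 nm excitation; Controls: biotin wells as high control, 0.6% DMSO wells as low control.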
# NR2E3 ag confirm – NR2E3 agonists, confirmation, biochemical, TR-FRET | shares compounds with NR2E3 ag-2 | cell-free NR2E3 corepressor release, 5 h | activation (reported as inhibition), % at 3.98 µM | 360 tested, 39% active | AID 2379, 2010; in the data active means activation above about 20%
# PPARg-NCOR2 ag – agonists of PPARg-NCOR2 corepressor interaction, counter-screen for NR2E3 agonist project, biochemical, TR-FRET. shares compounds with NR2E3 ag-2. inhibition, % at 3.98 µM. 360 tested, 45% active. TR-FRET PPARg-NCOR2 coregulator interaction; in the data active means inhibition above about 20%;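 further: 0% = DMSO vehicle and 100% = wells without protein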
# PG9 binder conf – binders of anti-gp120 antibody PG9, confirmation, biochemical, TR-FRET | shares compounds with PG9 binder | TR-FRET PG9 antibody binding | inhibition, % at 6.7 µM | 1,500 tested, 90% active; in the data active means inhibition above about 9%
# PGV04 counter – binders of control antibody PGV04, counter-screen for PG9 antibody binder project, biochemical, TR-FRET, distinct HIV envelope site; shares compounds with PG9 binder; TR-FRET PGV04 antibody-gp120 binding; inhibition, % at 6.7 µM; 1,500 tested, 95% active; AID 651604, 2012; in the data active means inhibition above about 9.5%
# PG9 binder DR – small-molecule binders of antibody PG9, dose response, biochemical, TR-FRET, HIV-1 gp120 antibody; shares compounds with PG9 binder; TR-FRET PG9 antibody-gp120 binding inhibition; IC50, µM; 95 tested, under 10 active; in the data active means IC50 below about 10 µM
# PGV04 DR counter – binders of control antibody PGV04, dose response, counter-screen for PG9 antibody binder project, biochemical, TR-FRET, distinct HIV envelope site. shares compounds with PG9 binder. TR-FRET binding to control antibody PGV04. IC50, µM. 95 tested, 20% active. AID 651937, 2012
# PG126 DR counter – binders of control antibody PG126, dose response, counter-screen for PG9 antibody binder project, biochemical, TR-FRET, distinct HIV envelope site. 95 tested, 20% active. shares compounds with PG9 binder. AID 651939, 2012. IC50, µM. TR-FRET binding to antibody PG126, counterscreen
# An asterisk follows results filed as active; i = inactive; . = no result given. Unless noted, no stated cut-off is given here; in the data, active means IC50 below about 9 µM; inactive means the rest.
SMILES,Rev-erbA mod,PG9 binder,NR2E3 ag-1,NR2E3 ag-2,NR2E3 ag confirm,PPARg-NCOR2 ag,PG9 binder conf,PGV04 counter,others
Cc1cccc(-n2c(=S)[nH]c3c(oc4ccccc43)c2=O)c1,-0.6,16.3*,-9.3,37.0*,34.6*,25.0*,6.6,9.4*,
CCc1ccc(C(CC(=O)O)N2Cc3ccccc3C2=O)cc1 (centres undefined),-7.7,-0.4,-26.7,2.3,.,.,.,.,
Cc1ccc(C)c(OCCC(=O)OCC(=O)c2c(N)n(C)c(=O)n(C)c2=O)c1,8.9,0.4,-18.2,2.8,.,.,.,.,
Cc1ccc(-n2c(=S)[nH]c3c(oc4ccccc43)c2=O)cc1,1.3,17.7*,-41.3,20.3*,42.8*,33.6*,16.8*,7.2,PG9 binder DR=>67;PGV04 DR counter=>67;PG126 DR counter=>67
O=S(=O)(c1ccc(F)cc1)N1CCN(c2ccc(F)cc2)CC1,0.2,0.4,-36.8,1.4,.,.,.,.,
Cc1cc(N2C(=O)C(O)=C(C(=O)c3cc4ccccc4o3)C2c2cccs2)no1 (centres undefined),0.1,9.3*,13.1,24.1*,31.3*,34.0*,27.6*,46.1*,
O=C(C1=C(O)C(=O)N(CCCN2CCOCC2)C1c1ccccn1)c1cc2ccccc2o1 (centres undefined),-2.1,14.6*,-7.8,34.0*,16.2,21.6*,19.2*,24.9*,
N#CCCSc1ncnc2c1oc1ccccc12,1.5,20.2*,-11.9,20.8*,-1.9,5.8,46.1*,57.3*,
CCOC(=O)c1sc(=NC(=O)c2cccc(C)c2)n(C)c1C,-0.7,0.5,-48.5,3.7,.,.,.,.,
CSc1ccc(-c2nc(CSCC(=O)NCCCN3CCCC3=O)c(C)o2)cc1,-0.8,-1.1,31.6,1.0,.,.,.,.,
O=C(Cn1c(=O)[nH]c2ccsc2c1=O)NC1CCCCCC1,4.8,-1.5,-10.7,-3.7,.,.,.,.,
COc1ccc(Cc2nnc(NC(=O)C(C)C)s2)cc1,1.6,0.0,-4.5,1.3,.,.,.,.,
O=C(O)c1cnn(-c2nc(-c3ccc(F)cc3)cs2)c1C(F)(F)F,2.4,3.7,-99.4,5.8,.,.,.,.,
O=c1c2oc3ccccc3c2[nH]c(=S)n1-c1ccccc1,7.6,17.4*,-6.2,49.6*,45.0*,45.3*,14.4*,13.1*,PG9 binder DR=i;PGV04 DR counter=i;PG126 DR counter=i
C=C/C(C)=C/C[C@H]1C(=C)CCC2[C@](C)(C(=O)O)CCC[C@@]21C (some centres undefined),.,.,10.0,1.1,.,.,.,.,
Cc1cc(N2C(=O)C(O)=C(C(=O)c3ccco3)C2c2ccccc2F)no1 (centres undefined),-3.8,10.2*,-17.0,28.3*,12.0,12.8,9.8*,27.6*,
COc1cc(C(=O)NCC(=O)N/N=C/c2cccs2)cc(OC)c1OC,-0.6,-0.5,-16.0,2.7,.,.,.,.,
CC1CCCN(C(=O)CSc2cnc3ccccc3n2)C1 (centres undefined),4.3,30.2*,-56.2,48.3*,14.0,11.2,34.8*,38.6*,
Cc1nc2ccccc2nc1SCC(=O)N1CCC(C)CC1,3.3,37.5*,15.1,22.2*,12.9,16.4,33.7*,41.6*,
CCOc1ccc(Br)cc1C(=O)Nc1ccc(C(=O)NCC(C)C)cc1,6.5,23.8*,4.7,33.7*,32.7*,38.0*,23.7*,31.1*,
Cc1ccc(S(=O)(=O)N2[C@@H](c3ccc(Cl)cc3)C(C(=O)O)=CC[C@H]2c2cccc(Cl)c2)cc1,-1.8,0.0,-16.7,1.3,.,.,.,.,
O=C(O)c1cc2ccccc2c2cc(Br)ccc12,0.3,23.2*,-10.6,23.4*,19.0,55.8*,27.6*,35.6*,
N#Cc1c(-c2ccco2)nc(SCC(=O)Nc2cccc(Cl)c2)[nH]c1=O,-2.6,15.3*,-26.7,25.9*,7.4,22.3*,28.3*,31.8*,
NC(=O)CSc1nc2c(sc(=S)n2-c2ccccc2)c(=O)[nH]1,1.4,0.4,-18.6,.,.,.,.,.,
CC(C)Cc1c2c([nH]c(=S)c1C#N)CCCC2,-3.8,15.4*,-5.0,38.2*,33.8*,35.9*,6.0,6.2,
SMILES,Rev-erbA mod,PG9 binder,NR2E3 ag-1,NR2E3 ag-2,NR2E3 ag confirm,PPARg-NCOR2 ag,PG9 binder conf,PGV04 counter,others
CCOc1ccc(S(=O)(=O)N2CCCCC2)cc1NC(=O)c1cccnc1OCC,1.0,0.7,-16.3,.,.,.,.,.,
c1cc2cc(CNc3nc(NCC4CC4)nc4ccsc34)ccc2o1,2.1,-0.4,15.6,.,.,.,.,.,
Cc1ccc(C2C(C(=O)c3cc4ccccc4o3)=C(O)C(=O)N2c2cc(C)on2)cc1 (centres undefined),4.9,17.8*,26.6,23.0*,27.9*,34.5*,28.9*,37.5*,
CCOC(=O)/C(C#N)=C1/C=C(C)NC(c2ccccc2O)=N1,0.7,24.0*,20.3,22.9*,13.0,10.1,27.1*,34.1*,
O=C(O)c1cc(-c2ccco2)nc2ccc(Br)cc12,-5.8,25.3*,-22.0,34.1*,26.1*,29.5*,44.7*,58.0*,
CCc1ccc(NC(=O)NCCN2CCCCC2)cc1,-0.2,0.6,2.7,2.9,.,.,.,.,
